Measured values taken from ChEMBL document CHEMBL4177525, “Synthesis and evaluation of frentizole-based indolyl thiourea analogues as MAO/ABAD inhibitors for Alzheimer's disease treatment” (Bioorg Med Chem, 2017).
Activity calls are given as the source filed them. No cut-off for these calls is given here.

Tests used:
[1] = biological target: T1, Amyloid beta-binding alcohol dehydrogenase (Homo sapiens, UniProt Q2L8D9); assay: Inhibition of ABAD (unknown origin) by spectrophotometric assay
[2] = biological target: T2, peroxidase (horseradish peroxidase) (Raphanus sativus, UniProt K7N5L9); assay: Inhibition of horse radish peroxidase assessed as residual activity at 5 uM by amplex red dye based fluorescence assay; conditions: horseradish peroxidase (isolated enzyme), probe Amplex Red, read-out: Activity
Method in brief: (§1)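 HRP (0.02 U/mL) given H2O2 20 µM directly as substrate plus Ampliflu Red 20 µM in 50 mM potassium phosphate pH 7.4. Compound at 50 or 5 µM, 1% DMSO; controls DMSO only. Resorufin fluorescence read at ex 535/em 595 nm, 30°C, as remaining HRP activity.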

[3] = biological target: T3, Amine oxidase [flavin-containing] A (Homo sapiens, UniProt P21397); assay: Inhibition of human purified MAO-A expressed in insect cell membranes assessed as reduction in conversion of kynuramine to 4-hydroxyquinoline by spectrophotometric assay
T3 sequence (P21397 whole entry): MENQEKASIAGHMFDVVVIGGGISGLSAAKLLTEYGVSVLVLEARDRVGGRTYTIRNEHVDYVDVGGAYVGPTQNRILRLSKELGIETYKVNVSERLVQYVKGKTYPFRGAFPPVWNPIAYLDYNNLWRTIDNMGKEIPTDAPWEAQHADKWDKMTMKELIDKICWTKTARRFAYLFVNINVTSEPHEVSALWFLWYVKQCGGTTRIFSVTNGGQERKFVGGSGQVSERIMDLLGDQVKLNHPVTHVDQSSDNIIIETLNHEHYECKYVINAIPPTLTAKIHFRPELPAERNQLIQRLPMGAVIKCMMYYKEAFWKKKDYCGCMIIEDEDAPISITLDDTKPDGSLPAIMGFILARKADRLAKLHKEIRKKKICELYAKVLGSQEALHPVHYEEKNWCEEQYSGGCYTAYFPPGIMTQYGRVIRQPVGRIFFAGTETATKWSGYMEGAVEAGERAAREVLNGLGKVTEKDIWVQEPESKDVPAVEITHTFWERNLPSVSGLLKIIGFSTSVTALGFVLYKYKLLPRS

Peroxidase = Peroxidase (Raphanus sativus, UniProt K7N5L9); assay: Inhibition of horse radish peroxidase assessed as residual activity by amplex red dye based fluorescence assay
Method in brief: as §1

[4] = Cytotoxicity against CHOK1 cells assessed as reduction in cell viability after 24 hrs by MTT assay; assay type: cell-based, Cricetulus griseus; conditions: chinese hamster, CHO-K1 cells; read-out: LC50
Method in brief: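 CHO-K1 cells grown as ECACC recommends, seeded 8000 per well; compounds from DMSO stocks diluted in F-12 with 10% FBS and 1% pen/strep (final DMSO at most 0.5%), exposed 24 h. Medium then replaced with 10 µM MTT for about 3 h, formazan dissolved in DMSO, absorbance read at 570 nm (650 nm reference). LC50 from control-subtracted triplicates by four-parameter regression; mean ± SEM of 3 independent runs.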

[5] = Lipophilicity of the compound assessed as capacity factor at pH 3.5 by HPLC analysis; assay type: physicochemical; conditions: buffer
Method in brief: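 Capacity factor k from gradient HPLC on reversed-phase C18 in acid polar organic mode, pH ~3.5.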

[6] = biological target: T3, Amine oxidase [flavin-containing] A; assay: Inhibition of human membrane bound MAO-A expressed in insect cell membranes assessed as reduction in conversion of kynuramine to 4-hydroxyquinoline by spectrophotometric assay; conditions: read-out: IC50
Method in brief: (§2)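 Human MAO-A or MAO-B expressed in insect cell membranes, diluted 1/4000 (A) or 1/2000 (B). Kynuramine at 2×KM: 60 µM for MAO-A, 30 µM for MAO-B. Assay in 50 mM potassium phosphate pH 7.5, 30°C, 1% DMSO, absorbance at 314 nm. Inhibitor varied over 4 orders of magnitude, up to 100 µM. Linear rates from 8-10 assays fitted by 3-parameter regression with bottom fixed at zero; IC50 ± SE of estimate.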

[7] = biological target: T4, Amine oxidase [flavin-containing] B (Homo sapiens, UniProt P27338); assay: Inhibition of human membrane bound MAO-B expressed in insect cell membranes assessed as reduction in conversion of kynuramine to 4-hydroxyquinoline by spectrophotometric assay; conditions: read-out: IC50
T4 sequence (P27338 whole entry): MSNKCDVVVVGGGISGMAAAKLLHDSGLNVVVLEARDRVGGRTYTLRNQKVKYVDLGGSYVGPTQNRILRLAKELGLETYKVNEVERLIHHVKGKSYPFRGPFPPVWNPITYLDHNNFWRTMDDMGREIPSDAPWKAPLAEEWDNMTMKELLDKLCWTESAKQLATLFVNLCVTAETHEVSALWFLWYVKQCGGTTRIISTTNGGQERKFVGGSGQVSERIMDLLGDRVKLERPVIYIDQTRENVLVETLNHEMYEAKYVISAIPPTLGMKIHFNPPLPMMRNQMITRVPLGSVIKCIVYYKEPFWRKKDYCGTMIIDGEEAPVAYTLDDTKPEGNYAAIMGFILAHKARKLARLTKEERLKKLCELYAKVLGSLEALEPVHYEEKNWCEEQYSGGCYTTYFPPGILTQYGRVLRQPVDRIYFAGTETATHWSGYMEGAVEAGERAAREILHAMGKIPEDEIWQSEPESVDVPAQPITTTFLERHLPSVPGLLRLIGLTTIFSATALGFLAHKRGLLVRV
Method in brief: as §2

[8] = Quenching activity of the compound assessed as reduction in resorufin fluorescence; assay type: functional
Method in brief: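 Resorufin at 1 µM and 10 µM measured for fluorescence in the presence of compound at 50 µM.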

[9] = Solubility of the compound at 100 uM; assay type: physicochemical
Method in brief: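 Compounds checked for solubility in assay buffer at 100 µM.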

[10] = biological target: T1, Amyloid beta-binding alcohol dehydrogenase; assay: Inhibition of ABAD (unknown origin) assessed as residual activity at 100 uM using acetoacetyl-CoA in presence of NADH by spectrophotometric assay relative to control
Method in brief: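 Recombinant ABAD at 0.5 µg/mL with NADH 250 µM and acetoacetyl-CoA 120 µM; compound at 100 µM in 1% DMSO, controls with matching DMSO. Buffer 10 mM HEPES, 0.5% gelatin, pH 7.4 at 37°C. NADH consumption read as falling absorbance at 340 nm; reported as % remaining activity ± SEM from two biological repeats, each with three technical repeats.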

[11] = biological target: T2, peroxidase (horseradish peroxidase); assay: Inhibition of horse radish peroxidase assessed as residual activity at 50 uM by amplex red dye based fluorescence assay; conditions: horseradish peroxidase (isolated enzyme), probe Amplex Red, read-out: Activity
Method in brief: as §1

T2 sequence (K7N5L9 whole entry): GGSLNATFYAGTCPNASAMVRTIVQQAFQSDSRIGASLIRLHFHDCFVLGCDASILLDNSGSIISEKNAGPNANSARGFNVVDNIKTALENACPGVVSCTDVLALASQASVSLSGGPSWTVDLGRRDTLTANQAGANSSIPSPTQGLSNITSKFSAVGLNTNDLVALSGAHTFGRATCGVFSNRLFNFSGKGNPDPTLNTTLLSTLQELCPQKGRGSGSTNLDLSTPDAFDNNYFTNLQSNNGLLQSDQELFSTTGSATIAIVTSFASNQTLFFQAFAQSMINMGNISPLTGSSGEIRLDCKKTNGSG
Chain of Peroxidase (K7N5L9 whole entry): as above

| IC50 [1] | Structure (SMILES) | activity at 5 µM [2] | IC50 [3] | IC50 (Peroxidase) | CC50 at 24 h [4] | K [5] | IC50 [6] | IC50 [7] | Activity [8] | solubility [9] | Activity [10] | activity at 50 µM [11] |
| --- | --- | --- | --- | --- | --- | --- | --- | --- | --- | --- | --- | --- |
| 0.092 µM | O=C(C(c1ccccc1)n1cnc2[nH]ncc2c1=S)N1CCCCCC1 (configuration not stated) | – | – | – | – | – | – | – | – | – | – | – |
| – | Oc1c(Cl)cc(NC(=S)Nc2ccc3[nH]ccc3c2)cc1Cl | 48.6% | Not Active | 1.06 µM | 523 µM | 3.975 | > 100 µM | 17 µM | inactive | Soluble | 39% | 23.9% |
